Source: article PMC4207537 (Journal of Medicinal Chemistry, 2014)
≈ marks a conversion by molar mass, not a printed value.

Legend:
[1] = target: E. coli topoisomerase IV (Escherichia coli, UniProt P0AFI2+P20083); experiment: E. coli topoisomerase IV decatenation assay; assay type: biochemical
[2] = target: T1, E. coli topoisomerase I (Escherichia coli, UniProt P06612); experiment: Relaxation activity of E. coli topoisomerase I; assay type: biochemical
T1 sequence (P06612 1-865): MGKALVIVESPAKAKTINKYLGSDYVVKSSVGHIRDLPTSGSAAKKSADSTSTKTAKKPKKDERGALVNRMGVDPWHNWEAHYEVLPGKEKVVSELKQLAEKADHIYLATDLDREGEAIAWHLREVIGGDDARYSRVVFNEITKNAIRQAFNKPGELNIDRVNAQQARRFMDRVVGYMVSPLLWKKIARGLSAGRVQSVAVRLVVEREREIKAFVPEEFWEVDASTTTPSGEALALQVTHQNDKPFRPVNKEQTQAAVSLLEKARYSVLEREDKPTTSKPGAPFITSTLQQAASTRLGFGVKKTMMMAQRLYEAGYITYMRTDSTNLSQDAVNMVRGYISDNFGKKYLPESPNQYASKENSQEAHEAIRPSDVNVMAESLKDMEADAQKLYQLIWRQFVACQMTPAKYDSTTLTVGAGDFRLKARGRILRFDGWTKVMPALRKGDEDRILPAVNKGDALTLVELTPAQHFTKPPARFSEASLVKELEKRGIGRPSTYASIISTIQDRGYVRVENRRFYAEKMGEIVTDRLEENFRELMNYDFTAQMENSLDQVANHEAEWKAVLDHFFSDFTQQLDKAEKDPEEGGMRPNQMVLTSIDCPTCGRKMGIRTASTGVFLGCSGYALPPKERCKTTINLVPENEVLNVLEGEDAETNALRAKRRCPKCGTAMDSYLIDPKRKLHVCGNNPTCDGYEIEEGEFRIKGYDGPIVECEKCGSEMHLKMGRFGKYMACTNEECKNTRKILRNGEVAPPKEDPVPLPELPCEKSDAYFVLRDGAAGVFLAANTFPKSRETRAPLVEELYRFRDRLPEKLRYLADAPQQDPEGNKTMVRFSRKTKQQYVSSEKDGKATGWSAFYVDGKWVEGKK

[3] = tested on: Gram-positive bacteria tested (E. faecalis, MSSA, and MRSA); experiment: MIC range over the Gram-positive bacteria tested; assay type: cell-based, Enterococcus faecalis, Staphylococcus aureus; details: range over E. faecalis and S. aureus (MSSA, MRSA) strains
[4] = tested on: E. faecalis (ATCC 33186); experiment: microbe, parasite or virus in culture; assay type: cell-based; details: Enterococcus faecalis, ATCC33186, read-out: MIC E. faecalis (ATCC 33186)
[5] = tested on: S. aureus Newman; experiment: Time kill experiments; assay type: cell-based, Staphylococcus aureus; details: for type of killing (bactericidal / bacteriostatic): time kill, up to 24 h
[6] = tested on: S. aureus Newman; experiment: Membrane potential, DiOC2; assay type: cell-based, Staphylococcus aureus; details: DiOC2(3); up to 4× MIC
In short: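 Flow cytometry with the membrane-potential probe DiOC2(3) on S. aureus Newman grown in Mueller–Hinton II to OD600nm ≈ 0.3 and exposed to test compound. CCCP served as positive control and vancomycin as negative control. Three biological replicates were run.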

[7] = tested on: M. tuberculosis (H37Rv); experiment: MIC, microbroth dilution, M. tuberculosis; assay type: cell-based; details: Mycobacterium tuberculosis, read-out: MIC M. tuberculosis (H37Rv)
[8] = tested on: multidrug-resistant (MDR) strains of clinically relevant Staphylococcus aureus; details: natural olympicin A; cited from earlier work
[9] = target: Mycobacterium tuberculosis MurE ligase; details: read-out: MurE ligase IC50; ATP-dependent MurE ligase; cited from earlier work
[10] = tested on: S. aureus Newman; experiment: Macromolecular synthesis; assay type: cell-based, Staphylococcus aureus; details: 4× MIC
[11] = tested on: Clostridium difficile; details: synthetic olympicin A; cited from earlier work
[12] = tested on: S. aureus Newman; experiment: microbe, parasite or virus in culture; assay type: cell-based; details: Staphylococcus aureus, read-out: MIC against S. aureus Newman
[13] = tested on: S. aureus Newman; experiment: Selection of spontaneous mutants; assay type: cell-based, Staphylococcus aureus; details: concentrations between 1× and 4× MIC

Sequence of E. coli topoisomerase IV (P0AFI2 whole entry): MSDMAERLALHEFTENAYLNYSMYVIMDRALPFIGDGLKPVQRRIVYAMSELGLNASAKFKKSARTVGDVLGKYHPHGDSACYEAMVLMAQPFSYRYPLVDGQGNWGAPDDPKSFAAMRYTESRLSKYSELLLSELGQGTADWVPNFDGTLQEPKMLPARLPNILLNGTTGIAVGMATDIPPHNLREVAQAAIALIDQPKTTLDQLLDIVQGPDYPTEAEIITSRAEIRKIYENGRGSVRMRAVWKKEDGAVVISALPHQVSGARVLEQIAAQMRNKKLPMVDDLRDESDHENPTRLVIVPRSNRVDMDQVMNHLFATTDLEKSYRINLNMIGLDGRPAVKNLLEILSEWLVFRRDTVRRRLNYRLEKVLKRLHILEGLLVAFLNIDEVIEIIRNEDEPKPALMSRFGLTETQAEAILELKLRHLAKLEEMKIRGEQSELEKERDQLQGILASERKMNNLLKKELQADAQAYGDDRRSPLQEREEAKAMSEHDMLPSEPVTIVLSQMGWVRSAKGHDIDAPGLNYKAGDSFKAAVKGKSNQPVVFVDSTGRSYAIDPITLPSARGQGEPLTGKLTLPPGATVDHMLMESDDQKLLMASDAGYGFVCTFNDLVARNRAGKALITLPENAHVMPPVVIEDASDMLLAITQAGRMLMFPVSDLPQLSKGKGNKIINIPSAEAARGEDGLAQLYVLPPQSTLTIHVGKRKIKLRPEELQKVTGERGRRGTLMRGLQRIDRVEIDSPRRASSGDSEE
Sequence of E. coli topoisomerase IV (P20083 whole entry): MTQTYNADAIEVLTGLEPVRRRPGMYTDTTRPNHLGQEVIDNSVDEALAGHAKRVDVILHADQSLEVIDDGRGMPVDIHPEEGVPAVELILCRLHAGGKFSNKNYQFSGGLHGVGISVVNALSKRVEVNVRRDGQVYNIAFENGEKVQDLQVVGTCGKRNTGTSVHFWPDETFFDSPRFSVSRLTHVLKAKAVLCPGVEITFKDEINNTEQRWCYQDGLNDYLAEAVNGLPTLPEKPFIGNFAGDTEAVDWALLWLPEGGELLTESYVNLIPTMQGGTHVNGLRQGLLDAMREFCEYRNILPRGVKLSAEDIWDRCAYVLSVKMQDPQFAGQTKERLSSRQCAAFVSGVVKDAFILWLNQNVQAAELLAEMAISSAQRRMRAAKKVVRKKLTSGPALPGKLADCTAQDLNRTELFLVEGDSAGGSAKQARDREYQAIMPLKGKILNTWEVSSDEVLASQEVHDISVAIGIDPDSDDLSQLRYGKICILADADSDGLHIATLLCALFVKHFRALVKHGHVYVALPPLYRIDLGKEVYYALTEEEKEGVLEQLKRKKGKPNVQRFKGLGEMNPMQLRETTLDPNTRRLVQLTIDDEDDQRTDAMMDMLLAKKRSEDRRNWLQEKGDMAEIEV

Q: What does the source list for CCCCCCOc1ccccc1/C=C/C(=O)c1ccc(O)cc1O [Compound 8b, (E)-1-(2,4-Dihydroxyphenyl)-3-(2-(hexyloxy)phenyl)prop-2-en-1-one]?
A: IC50 [1]: 60 to 120 µM; IC50 [2]: > 500 µM

Q: Which “MIC range against Gram-positive bacteria tested” value [3] does the source give for CC1(C)C2CC=C(C3CC(=O)c4ccc(O)cc4O3)C1C2 (stereo not drawn) [Compound 3j, 2-(6,6-Dimethylbicyclo[3.1.1]hept-2-en-2-yl)-7-hydroxychroman-4-one] here?
A: largely inactive

Q: With CCC(C)C(=O)c1c(O)cc(O)cc1OC/C=C(\C)CCC=C(C)C (stereo not drawn) [Compound 2b, (E)-1-(2-((3,7-Dimethylocta-2,6-dien-1-yl)oxy)-4,6-dihydroxyphenyl)-2-methylbutan-1-one] as the compound, how does the MIC [4] read?
A: 1.56 µg/mL (≈ 4.5 µM)

Q: Which “type of killing (bactericidal / bacteriostatic)” value [5] does the source give for C/C(=C\C(=O)OCCCCCCCCC(=O)O)C[C@@H]1OC[C@H](C[C@@H]2O[C@H]2[C@@H](C)[C@H](C)O)[C@@H](O)[C@H]1O [mupirocin, reference compound] here?
A: either bacteriostatic or slowly bactericidal

Q: Which “effect on membrane potential” value [6] does the source give for CC[C@H](C)C(=O)c1c(O)cc(O)cc1OC/C=C(\C)CCC=C(C)C [Compound 2a, (S,E)-1-(2-((3,7-Dimethylocta-2,6-dien-1-yl)oxy)-4,6-dihydroxyphenyl)-2-methylbutan-1-one] here?
A: dissipated the membrane potential

Q: And the MIC [7]?
A: 200 µg/mL (≈ 577 µM)

Q: And the IC50 [1]?
A: 30 to 60 µM

Q: What about the “MIC against a panel of MDR S. aureus strains” value [8] of the same compound?
A: 0.5 to 1 µg/mL

Q: What about the “previously reported anti S. aureus activity (MIC)” value [8] of the same compound?
A: 0.5 to 1 µg/mL

Q: And the IC50 [9]?
A: 75 µM

Q: What about the IC50 [2] of the same compound?
A: > 500 µM

Q: And the “effect on macromolecular synthesis (DNA, RNA, protein)” value (“effect on macromolecular synthesis” below) [10]?
A: Several key biosynthetic processes were simultaneously inhibited

Q: And the “MIC against Clostridium difficile” value [11]?
A: 1 to 2 µg/mL

Q: With CCCCCCOc1ccccc1C1CC(=O)c2ccc(O)cc2O1 (stereo not drawn) [Compound 8j, 2-(2-(Hexyloxy)phenyl)-7-hydroxychroman-4-one] as the compound, how does the IC50 [1] read?
A: > 1000 µM

Q: And the IC50 [2]?
A: > 500 µM

Q: What does the source list for O=C(/C=C/c1ccc(N2CCCCC2)cc1)c1ccc(O)cc1O [Compound 8d, (E)-1-(2,4-Dihydroxyphenyl)-3-(4-(piperidin-1-yl)phenyl)prop-2-en-1-one]?
A: effect on membrane potential [6]: dissipated the membrane potential; IC50 [1]: 500 to 1000 µM; IC50 [2]: > 500 µM; effect on macromolecular synthesis (DNA, RNA, protein) [10]: Several key biosynthetic processes were simultaneously inhibited; type of killing (bactericidal / bacteriostatic) [5]: entirely bacteriostatic; MIC [12]: 6.25 µg/mL (≈ 19.3 µM)

Q: For CC(C)=CCCC(C)CC1CC(=O)c2c(O)cc(O)cc2O1 (stereo not drawn) [Compound 5j, 2-(2,6-Dimethylhept-5-en-1-yl)-5,7-dihydroxychroman-4-one], which “effect on membrane potential” value [6] is on record?
A: dissipated the membrane potential

Q: What about the “frequency of spontaneous mutants” value [13] of the same compound?
A: could not be selected

Q: What about the “effect on macromolecular synthesis” value [10] of the same compound?
A: Several key biosynthetic processes were simultaneously inhibited

Q: For CC[C@H]1OC(=O)[C@H](C)[C@@H](O[C@H]2C[C@@](C)(OC)[C@@H](O)[C@H](C)O2)[C@H](C)[C@@H](O[C@@H]2O[C@H](C)C[C@H](N(C)C)[C@H]2O)[C@](C)(O)C[C@@H](C)C(=O)[C@H](C)[C@@H](O)[C@]1(C)O [erythromycin], which MIC [12] is on record?
A: 0.78 µg/mL (≈ 1.06 µM)

Q: Which results are given for C=CCOc1ccccc1/C=C/C(=O)c1ccc(O)cc1O [Compound 8a, (E)-3-(2-(Allyloxy)phenyl)-1-(2,4-dihydroxyphenyl)prop-2-en-1-one]?
A: frequency of spontaneous mutants [13]: could not be selected; IC50 [1]: 250 to 500 µM; IC50 [2]: > 500 µM; effect on macromolecular synthesis (DNA, RNA, protein) [10]: Several key biosynthetic processes were simultaneously inhibited; type of killing (bactericidal / bacteriostatic) [5]: rapidly bactericidal

Q: With CCCCCCCCOc1ccccc1C1CC(=O)c2ccc(O)cc2O1 (stereo not drawn) [Compound 8k, 7-Hydroxy-2-(2-(octyloxy)phenyl)chroman-4-one] as the compound, how does the IC50 [1] read?
A: > 1000 µM

Q: And the IC50 [2]?
A: > 500 µM

Q: For CC(C)=CCCC(C)CC1CC(=O)c2c(O)cccc2O1 (stereo not drawn) [Compound 3l, 2-(2,6-Dimethylhept-5-en-1-yl)-5-hydroxychroman-4-one], which “MIC range against Gram-positive bacteria tested” value [3] is on record?
A: not active

Q: Which MIC [12] does the source give for O=C(O)c1cn(C2CC2)c2cc(N3CCNCC3)c(F)cc2c1=O [ciprofloxacin] here?
A: 0.25 µg/mL (≈ 0.754 µM)

Q: For CCCCCCCC1CC(=O)c2c(O)cc(O)cc2O1 (stereo not drawn) [Compound 5f, 2-Heptyl-5,7-dihydroxychroman-4-one], which IC50 [1] is on record?
A: 120 to 250 µM

Q: What about the IC50 [2] of the same compound?
A: > 500 µM

Q: What does the source list for CN[C@H](CC(C)C)C(=O)N[C@H]1C(=O)N[C@@H](CC(N)=O)C(=O)N[C@H]2C(=O)N[C@H]3C(=O)N[C@H](C(=O)N[C@H](C(=O)O)c4cc(O)cc(O)c4-c4cc3ccc4O)[C@H](O)c3ccc(c(Cl)c3)Oc3cc2cc(c3O[C@@H]2O[C@H](CO)[C@@H](O)[C@H](O)[C@H]2O[C@H]2C[C@](C)(N)[C@H](O)[C@H](C)O2)Oc2ccc(cc2Cl)[C@H]1O [vancomycin, reference compound]?
A: effect on membrane potential [6]: failed to affect the membrane potential; type of killing (bactericidal / bacteriostatic) [5]: either bacteriostatic or slowly bactericidal

Q: With CC1(C)C2CC=C(/C=C/C(=O)c3ccc(O)cc3O)C1C2 (stereo not drawn) [Compound 3g, (E)-1-(2,4-Dihydroxyphenyl)-3-(6,6-dimethylbicyclo[3.1.1]hept-2-en-2-yl)prop-2-en-1-one] as the compound, how does the “effect on membrane potential” value [6] read?
A: dissipated the membrane potential

Q: What about the “frequency of spontaneous mutants” value [13] of the same compound?
A: could not be selected

Q: And the IC50 [1]?
A: 60 to 120 µM

Q: And the IC50 [2]?
A: > 500 µM

Q: And the “effect on macromolecular synthesis” value [10]?
A: Several key biosynthetic processes were simultaneously inhibited

Q: And the “time required to achieve a 3 log reduction in cells” value ([5]; at its MIC (1×))?
A: up to 24 h

Q: What about the “type of killing (bactericidal / bacteriostatic)” value [5] of the same compound?
A: concentration-dependent killing

Q: Which IC50 [1] does the source give for CCCCCCCCOc1cc(O)cc(O)c1C(=O)C(C)CC (stereo not drawn) [Compound 2e, 1-(2,4-Dihydroxy-6-(octyloxy)phenyl)-2-methylbutan-1-one] here?
A: 30 to 60 µM

Q: What about the IC50 [2] of the same compound?
A: > 500 µM
